High-throughput results deposited in PubChem BioAssay by SRMLSC.
Fibroblast inh = blocks proliferation of human lung fibroblasts. LL 47 human lung fibroblast viability, ATP luminescence; active compounds read low. AID 719. viability, % at 10 µM. 85,000 compounds, 1.1% hits;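 active means viability at or below 50% in the single dose screen; inactive means viability above 50%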;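 further: compound exposure lasted 72 h before the ATP readout; 100% = median luminescence of untreated cell-only wells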
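Material: human lung fibroblast line LL 47, low passage; Evaluation: viability percentage against median untreated-cell control; Buffer or medium: 15% FBS in IMEM; Incubation: 72 h compound exposure at 37 °C after overnight plating; Dosing: 0.1% DMSO in all compound wells; Measured by: CellTiter-Glo luminescence.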
PTEN del growth = PTEN-deleted cell growth suppression | HCT116 PTEN-null viability, CellTiter-Glo, 60 h; active compounds read low | viability, % at 10 µM | 140,000 compounds, 1.2% hits;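 active means viability at or below a set limit, 4 SD under the median of all tested compounds, cut at about 3.7% in these data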;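 further: PTEN knockout HCT116 line with beta catenin targeted HCT116 as companion control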
HUVEC prolif 384 = inhibitors of human endothelial cell proliferation; HUVEC proliferation, CellTiter-Glo luminescence, 72 h; active compounds read low; viability, % at 10 µM (by protocol); 86,000 compounds, 1.1% hits; AID 648;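 active means viability at or below 30%; inactive means viability above 30%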;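 further: 100% = median luminescence of DMSO-only cell control wells on each plate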
HCT116 bCat-KO = beta-catenin-lacking colon tumor cell growth suppression; HCT116 beta-catenin knockout viability, CellTiter-Glo, 60 h; active compounds read low; viability, % at 10 µM; 140,000 compounds, 1.5% hits; AID 818;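 active means viability at or under a set limit, the compound median less 4 SD, cut at about 6% in these data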;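 further: 0% = Hyamine 1622 control at 20 µM and 100% = untreated cell control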
H69AR inhibit = blocks growth of human H69AR lung tumor cells; H69AR lung tumor viability, ATP luminescence, 72 h; active compounds read low; viability, % at 10 µM; 85,000 compounds, 6% hits; AID 598;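 active means viability at or below 40%; inactive means viability above 40%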;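 further: multidrug resistant small cell line overexpressing MRP-1 efflux transporter; 100% = mean luminescence of untreated control wells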
An asterisk follows results filed as active; x = not tested or not shown. Only a selection was taken, and hits are over-represented in it overall.

SMILES | Fibroblast inh | PTEN del growth | HUVEC prolif 384 | HCT116 bCat-KO | H69AR inhibit
CN1CCN(Cc2ccc(OCc3ccccc3)cc2)CC1 | x | 95 | 98 | 89 | 90
FC(F)(F)c1nnc(-c2ccccc2)nc1Sc1ccccc1 | x | 1.3* | x | 1.6* | x
Cc1cc(N(C(=O)c2ccco2)C(C(=O)NC2CCCCC2)c2ccccc2)ccc1-n1cnnn1 (stereo not given) | 88 | 84 | 99 | 73 | 39*
O=C(CSc1ncnc2c1nnn2-c1ccc(F)cc1)NCC1CCCO1 (stereo not given) | 98 | 28 | 90 | 5.8* | 49
CC(C)C1N=C(c2ccc3c(c2)OCO3)CC(c2ccccc2O)N1 (stereo not given) | 56 | 8 | 59 | 5.8* | 2.1*
COc1ccc(-c2nnc(NC(=O)c3ccc(S(=O)(=O)N4CCc5ccccc5C4)cc3)o2)cc1 | 69 | 16 | 13* | 22 | 18*
Nc1ccc(N(c2ccccc2)c2ccc(N)cc2)cc1 | 75 | 7 | 71 | 12 | 73
Cc1ccccc1Nc1nc(-c2sc(NC(=O)c3ccc([N+](=O)[O-])cc3)nc2C)cs1 | x | 93 | x | 97 | x
CCOC(=O)Cc1csc(NC(=O)c2ccc3c(c2)OCO3)n1 | 105 | 99 | 104 | 93 | 88
CO/N=C/C(=N\Nc1ccc(C)cc1)C(=O)c1ccc(OC)cc1 | 55 | 32 | 54 | 28 | 22*
O=[N+]([O-])/C=C/c1cn(Cc2ccccc2)c2ccccc12 | x | 1.1* | x | 1.6* | x
CSc1nc2sc3c(c2c2nncn12)CCC3 | 89 | 102 | 93 | 102 | 77
CCOc1cc(C(=O)N/N=C/C(Br)=C/c2ccccc2)cc(OCC)c1OCC | x | 2.3* | x | 14 | x
CCN(CC)CCNC(=O)Cc1nn(CC)c(=O)c2ccccc12 | 97 | 105 | 113 | 110 | 108
O=C(Nc1ccccc1)c1ccc(NCc2ccco2)c(S(=O)(=O)N2CCOCC2)c1 | 94 | 89 | 86 | 74 | 39*
CCOC(=O)c1[nH]c(C)c(/C(O)=C2\C(=O)C(=O)N(CCN3CCOCC3)C2c2cccs2)c1C (stereo not given) | 91 | 32 | 60 | 37 | 33*
O=C(CCn1c(=O)c2sccc2n(CC(=O)OCc2ccccc2)c1=O)NCc1ccccc1 | 98 | 30 | 82 | 16 | 74
CCOC(=O)c1cccc(NC(=O)c2cncc(Br)c2)c1 | x | 95 | x | 96 | x
CCOC(=O)c1nn(-c2ccccc2F)c(C)c1C(C)=O | x | 91 | x | 88 | x
Brc1cccc(-c2n[nH]c(-c3ccccc3)n2)c1 | 94 | 28 | 61 | 32 | 40*
Cc1cccc2cc(C(c3nnnn3Cc3ccccc3)N3CCCc4ccccc43)c(=O)[nH]c12 (stereo not given) | x | 2.7* | x | 1.8* | x
CCOC(=O)C(CC)Sc1nnc(COc2ccc(C)cc2)n1-c1ccccc1 (stereo not given) | 95 | 67 | 93 | 72 | 71
CCOC(=O)N1CCN(C(=O)c2cc(-c3ccc(OCC)cc3)nc3ccccc23)CC1 | 53 | 15 | 48 | 18 | 16*
c1ccc2c(N3CCCCC3)nc(N3CCCCC3)nc2c1 | 95 | 51 | 77 | 58 | 54
CC(C)(C)NC(=O)COC(=O)c1cc(S(=O)(=O)N2CCCCC2)ccc1N1CCOCC1 | x | 84 | x | 87 | x
SMILES | Fibroblast inh | PTEN del growth | HUVEC prolif 384 | HCT116 bCat-KO | H69AR inhibit
O=C(Nc1ccccc1OC(=O)c1ccc(Cl)cc1)c1ccc(Cl)cc1 | x | 70 | x | 61 | x
O=C(Nc1ccc(Cl)cc1)N1CCCN(Cc2ccc(F)cc2)C1 | 29* | 0.7* | 66 | 0.6* | 39*
O=c1[nH][nH]c(-c2ccccc2O)c1C(C[N+](=O)[O-])c1ccccc1 (stereo not given) | x | 4 | x | 5.7* | x
CCOC(=O)c1c(CN2CCCCC2)n(C)c2cc(Br)c(OC)cc12 | 94 | 47 | 59 | 32 | 77
O=C(NC1CCCCC1)c1ccc(S(=O)(=O)NCc2cccnc2)cc1 | 99 | 69 | 109 | 68 | 82
C=CCn1c(SCC(=O)c2ccc(O)c(O)c2)nnc1-c1ccccc1OC | 68 | 66 | 76 | 47 | 20*
COc1cc2c(=O)n(Cc3ccco3)c(=O)n(CC(=O)c3ccc(Br)cc3)c2cc1OC | 80 | 9 | 73 | 29 | 17*
Cc1c(CN(C)C(=O)c2sc3cc(Cl)ccc3c2Cl)cnn1C | 100 | 24 | 21* | 15 | 77
Cc1ccc(-c2ccccc2NC(=O)CCl)o1 | 99 | 44 | 84 | 23 | 0.1*
CCOC(=O)c1oc2ccc(S(=O)(=O)n3nc(-c4ccccc4)cc3N)cc2c1C | 92 | 42 | 100 | 50 | 86
Cc1cccc(C)c1NS(=O)(=O)c1ccc2c(c1)C(=O)c1ccccc1C2=O | x | 87 | x | 83 | x
CCOc1ccc(C(=O)N(Cc2ccc(OC)cc2)Cc2cc3cc(OC)ccc3[nH]c2=O)cc1 | 86 | 92 | 70 | 87 | 19*
COc1cccc(C2CC3(CC(C)(C)NC(=S)N3)Oc3cc(O)ccc32)c1 (stereo not given) | x | 70 | x | 77 | x
CCOC(=O)c1c(NC(=O)CSc2nnnn2-c2ccc3c(c2)OCO3)sc(C)c1C | 92 | 89 | 84 | 92 | 60
COC(=O)c1cc(=O)nc2sccn12 | 104 | 102 | 97 | 101 | 84
Cc1cc(-c2nn3c(-c4ccccc4)nnc3s2)c2ccccc2n1 | 99 | 58 | 77 | 67 | 77
CN(c1ccc(C(=O)NC2CC2)cc1)S(=O)(=O)c1ccccc1 | x | 88 | x | 90 | x
C=CCOc1cccc(C2c3c(oc4ccccc4c3=O)C(=O)N2c2ccccn2)c1 (stereo not given) | 87 | 77 | 63 | 73 | 26*
CCOC(=O)C1(Nc2nccs2)Sc2ccccc2NC1=O (stereo not given) | 82 | 21 | 68 | 19 | 16*
CCCC(=O)C1=C(O)C(C(=O)OC)C(C)(C)CC1=Nc1ccc(N)cc1 (stereo not given) | 97 | 87 | 95 | 89 | 81
COc1ccc(NC(=O)CN(c2cc(C)cc(C)c2)S(=O)(=O)c2c(C)noc2C)cc1 | 91 | 79 | 85 | 83 | 90
COc1ccc(Br)cc1CNC(C)c1ccccc1 (stereo not given) | x | 74 | x | 74 | x
O=C(c1ccc(Cl)c(S(=O)(=O)NCc2ccccc2)c1)N1CCN(c2ccccn2)CC1 | 94 | x | 74 | 48 | 21*
CN1CCN(C2=Cc3cc(Cl)ccc3Sc3cc(F)ccc32)CC1 | 87 | 7 | 4.9* | 1.3* | 51
C/C=C/C=N/NC(=O)CN(c1ccc(Br)cc1)S(=O)(=O)c1ccccc1 | x | 85 | x | 85 | x
